ChEMBL document CHEMBL1125251, “4'-Hydroxy-3-methoxyflavones with potent antipicornavirus activity” (J Med Chem, 1991)
≈ marks a conversion by molar mass, not a printed value.

Assays:
Rattus norvegicus [1] = species on record: Rattus norvegicus; assay: Mutagenicity evaluated by calculating number of revertants using Salmonella Typhimurium strain TA 98 (2.5 mg/plate) without S9 mix from rat liver according to the plate incorporation assay.; format: functional
How it was run: (§1)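 Ames plate incorporation assay with Salmonella typhimurium TA 98 or TA 100, with or without rat liver S9 (20 µL S9 per plate). S9 came from male Wistar rats induced with phenobarbital (0.1% in drinking water) plus β-naphthoflavone (80 mg/kg ip on day 5 in corn oil), fasted 24 h and killed on day 7. Revertants per plate counted on duplicate plates per dose.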

Human rhinovirus sp. [2] = assay: Antirhinovirus activity against rhinovirus serotype 89 which were grown on Ohio HeLa cells; format: functional
[3] = Therapeutic Index measured as the ratio of CyD50 (rhino) / ED99 (rhino) values.; conditions: read-out: Therapeutic index 99
How it was run: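 TI99 = CyD50/ED99 for rhinovirus 15. ED99 came from end-point titration in human skin fibroblasts at 33 °C over 7 days. CyD50 came from fibroblast growth: 10⁶ cells were given serial 2-fold compound dilutions in quadruplicate for 6 days at 37 °C, then counted and reseeded, repeated five times. Generation time was calculated per concentration.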

Human rhinovirus sp. [4] = assay: Antirhinovirus activity against rhinovirus serotype 29 which were grown on Ohio HeLa cells; format: functional
Human rhinovirus sp. [5] = assay: Antirhinovirus activity against rhinovirus serotype 15 which were grown on Ohio HeLa cells; format: functional
[6] = Therapeutic Index measured as the ratio of CyD50(polio) / ED99(polio) values; format: organism-based; conditions: enterovirus c; read-out: Therapeutic index 99
How it was run: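 TI99 = CyD50/ED99 for poliovirus. ED99 came from end-point titration in Vero cells at 37 °C over 3 days. CyD50 came from Vero cell growth: 10⁶ cells were given serial 2-fold compound dilutions in quadruplicate for 6 days at 37 °C, then trypsinized, counted and reseeded, repeated five times. Generation time was calculated per concentration.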

Human rhinovirus sp. [7] = assay: Antirhinovirus activity against rhinovirus serotype 85 which were grown on Ohio HeLa cells; format: functional
Human rhinovirus sp. [8] = assay: Antirhinovirus activity against rhinovirus serotype 9 which were grown on Ohio HeLa cells; format: functional
Rattus norvegicus [9] = species on record: Rattus norvegicus; assay: Mutagenicity evaluated by calculating number of revertants using Salmonella Typhimurium strain TA 100 (0.25 mg/plate) with S9 mix from rat liver; format: functional; how it was run: as §1
Rattus norvegicus [10] = species on record: Rattus norvegicus; assay: Mutagenicity evaluated by calculating number of revertants using Salmonella Typhimurium strain TA 100 (0.25 mg/plate) without S9 mix from rat liver according to the plate incorporation assay.; format: functional
How it was run: (§2)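 Ames plate incorporation assay with Salmonella typhimurium TA98 or TA100, without S9, at 0.25 mg/plate. Revertants per plate were counted on duplicate plates per dose. Quercetin was the standard mutagen.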

Human rhinovirus sp. [11] = assay: Antirhinovirus activity against rhinovirus serotype 14 which were grown on Ohio HeLa cells; format: functional
Human rhinovirus sp. [12] = assay: Antirhinovirus activity against rhinovirus serotype 63 which were grown on Ohio HeLa cells; format: functional
Enterovirus C [13] = assay: Minimum drug concentration at which 99% of the polio virus is inhibited; format: functional
How it was run: (§3)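 Poliovirus type 1 Brunhilde 1A/S3 in Vero monolayers. Serial 10-fold virus dilutions adsorbed 1 h at 37 °C, then serial 2-fold compound dilutions were added. Incubated at 37 °C and scored for CPE by light microscopy, with a 3-day readout. Titer reduction is control/treated TCD50/mL. ED99 is the minimum concentration inhibiting 99% of virus. Virus, cell and compound controls were included.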

Human rhinovirus sp. [14] = assay: Antirhinovirus activity against rhinovirus serotype 39 which were grown on Ohio HeLa cells; format: functional
Human rhinovirus sp. [15] = assay: Antirhinovirus activity against rhinovirus serotype 2 which were grown on Ohio HeLa cells; format: functional
Rattus norvegicus [16] = species on record: Rattus norvegicus; assay: Compound was evaluated for the mutagenicity by calculating number of revertants using Salmonella Typhimurium strain TA 98 (2.5 mg/plate) with S9 mix from rat liver; format: functional; how it was run: as §1
Human rhinovirus sp. [17] = assay: Minimum drug concentration at which 99% of the rhino virus is inhibited.; format: functional
How it was run: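 End-point titration with rhinovirus type 15 on human skin fibroblast monolayers. Cells were infected with serial 10-fold virus dilutions and allowed 1 h adsorption at 37 °C. Serial 2-fold compound dilutions were then added and plates incubated at 33 °C. CPE was read daily by light microscopy for at least 1 week, titres as TCD50/mL. ED99 = minimum concentration inhibiting 99% of virus.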

[18] = Cytotoxic dose at which 50% growth of normal cells is inhibited; format: cell-based; conditions: chlorocebus sabaeus, Vero cells; read-out: CyD50
How it was run: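 Cell-growth cytotoxicity in Vero cells or human skin fibroblasts. Serial 2-fold dilutions in M-199 with 6% newborn calf serum were added in quadruplicate to 10⁶ cells and held 6 days at 37 °C. Cells were trypsinized, counted and reseeded with compound, repeated five times. Generation time was calculated per concentration. CyD50 = lowest concentration at least doubling generation time versus untreated cells.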

Rattus norvegicus [19] = species on record: Rattus norvegicus; assay: Mutagenicity evaluated by calculating number of revertants using Salmonella Typhimurium strain TA 100 (2.5 mg/plate) without S9 mix from rat liver; format: functional; how it was run: as §1
Human rhinovirus sp. [20] = assay: Antirhinovirus activity against rhinovirus serotype 59 which were grown on Ohio HeLa cells; format: functional
Rattus norvegicus [21] = species on record: Rattus norvegicus; assay: Compound was evaluated for the mutagenicity by calculating number of revertants using Salmonella Typhimurium strain TA 98 (0.25 mg/plate) with S9 mix from rat liver; format: functional; how it was run: as §1
Rattus norvegicus [22] = species on record: Rattus norvegicus; assay: Mutagenicity evaluated by calculating number of revertants using Salmonella Typhimurium strain TA 98 (0.25 mg/plate) without S9 mix from rat liver; format: functional; how it was run: as §2
Enterovirus C [23] = assay: Minimal dose which produces titer reduction at 10 ug/mL (mD RF10e3); format: functional
Rattus norvegicus [24] = species on record: Rattus norvegicus; assay: Mutagenicity evaluated by calculating number of revertants using Salmonella Typhimurium strain TA 100 (2.5 mg/plate) with S9 mix from rat liver; format: functional; how it was run: as §1
Human rhinovirus sp. [25] = assay: Antirhinovirus activity against rhinovirus serotype 41 which were grown on Ohio HeLa cells; format: functional
Enterovirus C [26] = assay: The ratio of the poliovirus viral titer of the virus control (reduction factor) to the viral titer in the presence of the maximal non-toxic dose (RF MNTD); format: functional; how it was run: as §3
Human rhinovirus sp. [27] = assay: Cytotoxic dose at which 50% growth of normal cells is inhibited against rhino virus infection.; format: functional
How it was run: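 Human skin fibroblasts, 10⁶ cells per flask, given serial 2-fold dilutions in quadruplicate in M-199 with 6% newborn calf serum and held 6 days at 37 °C. Cells were trypsinized, counted in a chamber and reseeded with compound over five repeat cycles. CyD50 = lowest concentration at least doubling cell generation time relative to untreated control.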

Enterovirus C [28] = assay: Maximal non-toxic dose (MNTD) that shows antiviral activity.; format: functional
How it was run: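 End-point titration. Poliovirus type 1 Brunhilde was run in Vero cells at 37 °C with a 3-day read. Rhinovirus 15 was run in human skin fibroblasts at 33 °C with a 7-day read. Monolayers got serial 10-fold virus dilutions and adsorbed 1 h at 37 °C, then serial 2-fold compound dilutions (DMSO stock in maintenance medium). CPE was read by light microscopy. RF = control titer (TCD50/mL) / titer at maximal nontoxic dose.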

**Q.** With `COc1c(-c2ccc(O)cc2)oc2cc(O)c(C)c(C)c2c1=O` as the molecule, how does the Revertants/plate (Rattus norvegicus [1]) read?
**A.** 10

**Q.** What about the MIC50 (Human rhinovirus sp. [2]) of the same molecule?
**A.** 0.5 µg/mL (≈ 1.6 µM)

**Q.** What about the selectivity ratio [3] of the same molecule?
**A.** > 200

**Q.** What about the MIC50 (Human rhinovirus sp. [4]) of the same molecule?
**A.** 0.078 µg/mL (≈ 0.25 µM)

**Q.** And the MIC50 (Human rhinovirus sp. [5])?
**A.** 0.088 µg/mL (≈ 0.282 µM)

**Q.** What about the selectivity ratio [6] of the same molecule?
**A.** > 1000

**Q.** And the MIC50 (Human rhinovirus sp. [7])?
**A.** 0.076 µg/mL (≈ 0.243 µM)

**Q.** What about the MIC50 (Human rhinovirus sp. [8]) of the same molecule?
**A.** 0.156 µg/mL (≈ 0.499 µM)

**Q.** And the Revertants/plate (Rattus norvegicus [9])?
**A.** 103

**Q.** And the Revertants/plate (Rattus norvegicus [10])?
**A.** 110

**Q.** And the MIC50 (Human rhinovirus sp. [11])?
**A.** 0.072 µg/mL (≈ 0.231 µM)

**Q.** And the MIC50 (Human rhinovirus sp. [12])?
**A.** 0.074 µg/mL (≈ 0.237 µM)

**Q.** What about the ED99 (Enterovirus C [13]) of the same molecule?
**A.** 0.1 µg/mL

**Q.** What about the MIC50 (Human rhinovirus sp. [14]) of the same molecule?
**A.** 0.088 µg/mL (≈ 0.282 µM)

**Q.** And the MIC50 (Human rhinovirus sp. [15])?
**A.** 0.044 µg/mL (≈ 0.141 µM)

**Q.** And the Revertants/plate (Rattus norvegicus [16])?
**A.** 9

**Q.** And the ED99 (Human rhinovirus sp. [17])?
**A.** 0.5 µg/mL

**Q.** What about the CC50 [18] of the same molecule?
**A.** > 100 µg/mL

**Q.** And the Revertants/plate (Rattus norvegicus [19])?
**A.** 85

**Q.** And the MIC50 (Human rhinovirus sp. [20])?
**A.** 0.016 µg/mL (≈ 0.0512 µM)

**Q.** And the Revertants/plate (Rattus norvegicus [21])?
**A.** 20

**Q.** What about the Revertants/plate (Rattus norvegicus [22]) of the same molecule?
**A.** 12

**Q.** What about the Minimal dose (Enterovirus C [23]) of the same molecule?
**A.** <2.5 µg/mL

**Q.** What about the Revertants/plate (Rattus norvegicus [24]) of the same molecule?
**A.** 94

**Q.** And the MIC50 (Human rhinovirus sp. [25])?
**A.** 0.088 µg/mL (≈ 0.282 µM)

**Q.** And the Reduction factor (Enterovirus C [26])?
**A.** 1000000

**Q.** And the CyD50 (Human rhinovirus sp. [27])?
**A.** 100 µg/mL

**Q.** And the Max non-toxic dose (Enterovirus C [28])?
**A.** >100 µg/mL
